This note sets out measurements from ChEMBL document CHEMBL4177578, “Synthesis, pharmacological activities and molecular docking studies of pyrazolyltriazoles as anti-bacterial and anti-inflammatory agents” (Bioorg Med Chem, 2017).

SMILES strings stand for the structures. Converted amounts (≈) assume the structure as drawn. The source made the active and inactive calls. The calls are words filed in the database; no cut-off is given here.

Assay [1] deals with U-937. Description: Anti-inflammatory activity in human U937 cells assessed as inhibition of LPS-induced IL6 production pre-incubated for 1 hr before LPS stimulation for 24 hrs by ELISA method. The assay is classed as functional, cell-based. In short, it runs like this:
(§1)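 Human U937 cells grown in RPMI1640 with 10% FBS at 37 °C, 5% CO2. Differentiated with PMA 30 ng/ml for 24 h. Test compounds added for 1 h, then LPS 1 µg/ml for 24 h. TNF-α and IL-6 in supernatant measured by ELISA. Three independent experiments.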

Assay [2] relates to U-937. Description: Anti-inflammatory activity in human U937 cells assessed as inhibition of LPS-induced IL6 production at 10 uM pre-incubated for 1 hr before LPS stimulation for 24 hrs by ELISA method. The assay is classed as functional. Summed up:
as §1

The subject of assay [3] is U-937. Description: Anti-inflammatory activity in human U937 cells assessed as inhibition of LPS-induced TNFalpha production pre-incubated for 1 hr before LPS stimulation for 24 hrs by ELISA method. The assay is classed as functional, cell-based. Summed up:
as §1

For assay [4], the system named is U-937. Nature of the assay: Anti-inflammatory activity in human U937 cells assessed as inhibition of LPS-induced TNFalpha production at 10 uM pre-incubated for 1 hr before LPS stimulation for 24 hrs by ELISA method. The assay is classed as functional. In short, it runs like this: as §1
Assay [5] deals with Salmonella paratyphi. Nature of the assay: Antimicrobial activity against Salmonella paratyphi at 1 mg/ml incubated for 20 to 30 mins followed by incubation for 24 hrs at 37 degC by agar plate method. The assay is classed as functional, Salmonella enterica subsp. enterica serovar Paratyphi A. The following applies: Salmonella enterica; read-out: DIZ. Summed up:
(§2)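 Agar well diffusion on nutrient agar. Plates swabbed with 60 µL inoculum, 8 mm wells loaded with 100 µL sample at 1.0 mg/mL, streptomycin standard and control in separate wells. Plates held 20–30 min at 4 °C for diffusion, then 24 h at 37 °C. Zone diameter read in mm; triplicate.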

Assay [6] deals with Salmonella paratyphi. Nature of the assay: Antimicrobial activity against Salmonella paratyphi incubated for 12 to 16 hrs followed by plating in nutrient agar by tube dilution method. The assay is classed as functional, Salmonella enterica subsp. enterica serovar Paratyphi A. Particulars: Salmonella enterica. Summed up: (§3)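 After 12-16 h at 37 °C in tube dilution (500 to 1.9 µg/mL; 1 mL inoculum at OD 0.2), the culture from each tube was plated on nutrient agar. MBC is the concentration at which cells are completely killed.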

Assay [7] relates to Salmonella typhi. Description: Antimicrobial activity against Salmonella typhi at 1 mg/ml incubated for 20 to 30 mins followed by incubation for 24 hrs at 37 degC by agar plate method. The assay is classed as functional, Salmonella enterica subsp. enterica serovar Typhi. Particulars: Salmonella enterica; read-out: DIZ. In short, it runs like this: as §2
The subject of assay [8] is Salmonella typhi. Description: Antimicrobial activity against Salmonella typhi incubated for 12 to 16 hrs followed by plating in nutrient agar by tube dilution method. The following applies: Salmonella enterica. The assay is classed as functional, Salmonella enterica subsp. enterica serovar Typhi. In short, it runs like this:
as §3

For assay [9], the system named is Micrococcus luteus. Nature of the assay: Antimicrobial activity against Micrococcus luteus incubated for 12 to 16 hrs by tube dilution method. The assay is classed as functional. In short, it runs like this: (§4)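 Tube dilution, serial from 500 to 1.9 µg/mL, plus drug-free control tube. Each tube inoculated with 1 mL culture at OD 0.2, incubated 37 °C for 12–16 h. MIC is the lowest concentration with no growth by turbidity. MBC is found by plating each tube on nutrient agar: the lowest concentration at which all cells are killed.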

Assay [10] is described as follows: Anti-inflammatory activity at 50 ug/ml using bovine serum albumin and egg albumin proteins incubated at 37 degC for 20 mins and then heated to 95 degC for 20 mins by UV-visible Spectrophotometry based protein denaturation method. The assay is classed as functional. Summed up: (§5)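 Albumin (bovine serum or egg) at 1% in 50 mM sodium phosphate buffer pH 6.4. Mixture is 0.1 ml test sample (1 mg/ml) plus 0.2 ml albumin, made to 5 ml with buffer. Held 37 °C for 20 min, then 95 °C for 20 min. Cooled to room temperature, turbidity read at 660 nm. % inhibition = (Abs control − Abs sample)/Abs control × 100. Triplicate, averaged.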

For assay [11], the system named is Micrococcus luteus. Description: Antimicrobial activity against Micrococcus luteus at 1 mg/ml incubated for 20 to 30 mins followed by incubation for 24 hrs at 37 degC by agar plate method. The assay is classed as functional. Particulars: read-out: DIZ. In short, it runs like this:
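Agar well diffusion on nutrient agar. Plates swabbed with 60 µL inoculum; 8 mm wells loaded with 100 µL of compound at 1.0 mg/mL. Held 20–30 min at 4 °C for diffusion, then 24 h at 37 °C. Inhibition zone diameter read in mm. Triplicate.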

The subject of assay [12] is Micrococcus luteus. Nature of the assay: Antimicrobial activity against Micrococcus luteus incubated for 12 to 16 hrs followed by plating in nutrient agar by tube dilution method. The assay is classed as functional. Summed up: as §4
Assay [13] relates to Salmonella paratyphi. Description: Antimicrobial activity against Salmonella paratyphi incubated for 12 to 16 hrs by tube dilution method. The assay is classed as functional, Salmonella enterica subsp. enterica serovar Paratyphi A. Particulars: Salmonella enterica. Summed up:
(§6)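 Broth tube dilution, two-fold serial dilutions from 500 to 1.9 µg/mL plus a drug-free control tube. Each tube inoculated with 1 mL culture at OD 0.2 (~McFarland standard), 37 °C for 12-16 h. Turbidity compared with the control tube. MIC is the lowest concentration giving complete growth inhibition.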

Assay [14] can be described thus: Anti-inflammatory activity using bovine serum albumin and egg albumin proteins incubated at 37 degC for 20 mins and then heated to 95 degC for 20 mins by UV-visible Spectrophotometry based protein denaturation method. The assay is classed as functional. In short, it runs like this: as §5
A short description of assay [15]: Anti-inflammatory activity at 100 ug/ml using bovine serum albumin and egg albumin proteins incubated at 37 degC for 20 mins and then heated to 95 degC for 20 mins by UV-visible Spectrophotometry based protein denaturation method. The assay is classed as functional. In short, it runs like this:
as §5

The subject of assay [16] is Salmonella typhi. Description: Antimicrobial activity against Salmonella typhi incubated for 12 to 16 hrs by tube dilution method. The assay is classed as functional, Salmonella enterica subsp. enterica serovar Typhi. Particulars: Salmonella enterica. In short, it runs like this: as §6
The subject of assay [17] is Mus musculus. Description: Anti-inflammatory activity in Balb/c mouse assessed as reduction in LPS-induced serum IL6 production at 100 mg/kg, ig dosed for 3 consecutive days before LPS challenge and measured 6 hrs post LPS injection by ELISA method. The assay is classed as functional, organism-based. Summed up: (§7)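 Male Balb/c mice (20–25 g), 8 per group. Test compound at 100 mg/kg suspended in 2% gum acacia (10 ml/kg), given orally (intragastric) for 3 consecutive days. On day 3, LPS (10 mg/kg) given ip 1 h after the oral dose. Serum taken from retro-orbital blood 6 h after LPS; TNF-α and IL-6 measured by ELISA. Mean ± S.E.M.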

The test system of assay [18] is Mus musculus. Description: Anti-inflammatory activity in Balb/c mouse assessed as reduction in LPS-induced serum TNFalpha production at 100 mg/kg, ig dosed for 3 consecutive days before LPS challenge and measured 6 hrs post LPS injection by ELISA method. The assay is classed as functional, organism-based. In short, it runs like this: as §7

Take `COc1ccc(C2CNC(=O)C2)cc1OC1CCCC1` (stereo not given) [ROLIPRAM]: the IC50 in the assay with U-937 [1] is 1.17 µM; in the assay with U-937 [3], 1.12 µM. Moreover, the inhibition at 10 µM in the assay on U-937 [2] is 53.5%; with U-937 [4], 59.1%.
Consider `COc1ccc(-c2nn(-c3ccccc3)cc2Cn2cc(CO)nn2)cc1`, for which the zone of inhibition at 1000 µg/mL was 19 mm in the assay on Salmonella paratyphi [5], 16 mm in the assay with Salmonella typhi [7] and 26 mm with Micrococcus luteus [11]. The minimal bactericidal concentration (MBC) turned out to be 62.5 µg/mL (≈ 173 µM) in the assay with Salmonella paratyphi [6], 125 µg/mL (≈ 346 µM) in the assay on Salmonella typhi [8] and 125 µg/mL (≈ 346 µM) against Micrococcus luteus [12]. Also, the IC50 in the assay with U-937 [1] was 9.5 µM; with U-937 [3] it was 17.2 µM; in [14], 58 µg/mL (≈ 160 µM). Moreover, the figures for the MIC with Micrococcus luteus [9], against Salmonella paratyphi [13] and in the assay on Salmonella typhi [16] were 125 µg/mL (≈ 346 µM), 62.5 µg/mL (≈ 173 µM) and 62.5 µg/mL (≈ 173 µM), respectively. The inhibition at 10 µM amounted to 46.7% in the assay with U-937 [2] and 40.9% with U-937 [4]. Moreover, the inhibition in assay [10] turned out to be 69%; in assay [15], 86.2%.
Regarding `OCc1cn(Cc2cn(-c3ccccc3)nc2-c2ccc(Cl)cc2)nn1`, in the assay on Salmonella paratyphi [5], the zone of inhibition at 1000 µg/mL came out at 15 mm. The figures for the IC50 (with U-937 [1]; in the assay on U-937 [3]; in assay [14]) were 6.23 µM, 30.9 µM and 68.24 µg/mL (≈ 187 µM), respectively. Also, the inhibition at 10 µM with U-937 [2] amounted to 76.9%; in the assay with U-937 [4] it was 19.2%. Also, the inhibition in [10] amounted to 49.1%; in [15], 73.3%.
As to `OCc1cn(-c2ccc(Cl)cc2)nc1-c1ccccc1`, the zone of inhibition at 1000 µg/mL in the assay with Salmonella paratyphi [5] stood at 18 mm; with Salmonella typhi [7] it was 21.5 mm; with Micrococcus luteus [11] it was 26.5 mm. The minimum bactericidal concentration (MBC) against Salmonella paratyphi [6] is 62.5 µg/mL (≈ 219 µM); in the assay with Salmonella typhi [8] it was 125 µg/mL (≈ 439 µM); against Micrococcus luteus [12], 7.81 µg/mL (≈ 27.4 µM). For the same compound, the figures for the MIC in the assay with Micrococcus luteus [9], in the assay on Salmonella paratyphi [13] and in the assay on Salmonella typhi [16] were 3.9 µg/mL (≈ 13.7 µM), 31.2 µg/mL (≈ 110 µM) and 62.5 µg/mL (≈ 219 µM), respectively. Further, the inhibition at 10 µM with U-937 [2] came to 21.6%; in the assay on U-937 [4] it was 2.61%. The inhibition in [10] was 76.7%; in [15] it was 92.2%. Besides, the IC50 in assay [14] worked out at 54.21 µg/mL (≈ 190 µM).
Consider `Cc1ccc(-n2cc(Cn3cc(CO)nn3)c(-c3ccccc3)n2)cc1C`, for which the zone of inhibition at 1000 µg/mL in the assay with Salmonella typhi [7] worked out at 15.5 mm. Further, the IC50 in the assay with U-937 [1] turned out to be 7.72 µM; in the assay with U-937 [3] it was 17.4 µM; in [14] it was 64.44 µg/mL (≈ 179 µM). Besides, in the assay on Mus musculus [17], the inhibition result was “inactive”. Further, the inhibition at 10 µM stood at 87% in the assay on U-937 [2] and 41.7% in the assay on U-937 [4]. For the same compound, the inhibition was determined as 46.5% in assay [10] and 77.6% in assay [15]. Further, the inhibition entry with Mus musculus [18] is “Active”.
Take `Cc1ccc(-n2cc(Cn3cc(CO)nn3)c(-c3ccccc3)n2)cc1`: the zone of inhibition at 1000 µg/mL with Salmonella paratyphi [5] came out at 11.5 mm; in the assay on Salmonella typhi [7], 19 mm. The concentration for half-maximal inhibition (IC50) in the assay with U-937 [1] came to 8.7 µM; with U-937 [3], 21.4 µM; in assay [14], 59.79 µg/mL (≈ 173 µM). The inhibition at 10 µM was found to be 50.4% in the assay with U-937 [2] and 31.2% in the assay on U-937 [4]. Moreover, the inhibition worked out at 66.4% in assay [10] and 83.6% in [15].
Take `OCc1cn(Cc2cn(-c3ccccc3)nc2-c2ccccc2)nn1`: the zone of inhibition at 1000 µg/mL with Salmonella paratyphi [5] stood at 12.5 mm. Moreover, the IC50 was determined as 8.12 µM in the assay with U-937 [1], 35.7 µM in the assay on U-937 [3] and 128.89 µg/mL (≈ 389 µM) in [14]. Also, the inhibition at 10 µM in the assay with U-937 [2] stood at 53%; in the assay on U-937 [4] it was 15.7%. Besides, the inhibition in assay [10] came to 10.3%; in assay [15], 38.8%.
For `COc1ccc(-c2nn(-c3ccccc3)cc2CO)cc1`, the zone of inhibition at 1000 µg/mL in the assay with Salmonella paratyphi [5] is 11.5 mm. The IC50 amounted to 8.24 µM with U-937 [1], 35.5 µM in the assay on U-937 [3] and 105.45 µg/mL (≈ 376 µM) in [14]. The inhibition at 10 µM with U-937 [2] was found to be 68.5%; in the assay with U-937 [4], 22.9%. In addition, the results for the inhibition in assay [10] and in assay [15] were 15.5% and 47.4%, respectively.
`Cc1ccc(-c2nn(-c3ccccc3)cc2CO)cc1`: the zone of inhibition at 1000 µg/mL with Salmonella paratyphi [5] is 14 mm; with Salmonella typhi [7] it was 19 mm; in the assay with Micrococcus luteus [11], 16.5 mm. Besides, the inhibition at 10 µM turned out to be 20.9% in the assay on U-937 [2] and 0.74% with U-937 [4]. For the same compound, the results for the inhibition in [10] and in assay [15] were 60.3% and 81.9%, respectively. Moreover, the IC50 in [14] came out at 61.05 µg/mL (≈ 231 µM).
